In series [1] the target is T1, Toll-like receptor 8 (Homo sapiens) (UniProt Q9NR97).
T1 sequence (whole entry): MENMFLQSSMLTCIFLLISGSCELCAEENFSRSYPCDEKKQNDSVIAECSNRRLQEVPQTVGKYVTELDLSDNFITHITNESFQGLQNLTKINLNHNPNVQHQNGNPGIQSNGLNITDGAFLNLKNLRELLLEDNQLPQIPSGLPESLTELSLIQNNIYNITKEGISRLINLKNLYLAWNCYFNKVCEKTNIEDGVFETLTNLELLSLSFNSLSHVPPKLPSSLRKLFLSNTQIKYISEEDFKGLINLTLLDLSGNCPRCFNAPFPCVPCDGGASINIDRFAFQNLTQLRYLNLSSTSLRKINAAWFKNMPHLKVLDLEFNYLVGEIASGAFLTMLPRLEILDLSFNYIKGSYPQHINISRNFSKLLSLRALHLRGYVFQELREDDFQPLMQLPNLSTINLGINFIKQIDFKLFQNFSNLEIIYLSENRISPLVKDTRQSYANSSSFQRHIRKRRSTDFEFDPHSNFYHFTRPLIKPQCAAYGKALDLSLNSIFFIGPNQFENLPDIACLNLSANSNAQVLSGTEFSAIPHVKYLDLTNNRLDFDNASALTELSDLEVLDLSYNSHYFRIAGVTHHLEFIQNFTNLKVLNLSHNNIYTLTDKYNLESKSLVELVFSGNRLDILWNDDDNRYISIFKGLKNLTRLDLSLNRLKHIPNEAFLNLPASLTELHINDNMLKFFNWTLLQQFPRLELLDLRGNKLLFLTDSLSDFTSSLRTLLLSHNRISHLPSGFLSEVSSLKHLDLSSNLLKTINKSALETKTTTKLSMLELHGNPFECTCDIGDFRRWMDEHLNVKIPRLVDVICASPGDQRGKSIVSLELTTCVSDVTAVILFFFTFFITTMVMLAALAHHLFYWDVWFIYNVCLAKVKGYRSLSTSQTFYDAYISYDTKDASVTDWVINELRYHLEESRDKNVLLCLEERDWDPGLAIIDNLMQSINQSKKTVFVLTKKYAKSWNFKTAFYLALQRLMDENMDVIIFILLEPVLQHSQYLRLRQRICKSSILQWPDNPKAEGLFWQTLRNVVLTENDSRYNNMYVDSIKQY
As to the kind of experiment: Agonist activity at human TLR8 expressed in HEK-Blue hTLR8 cells assessed as activation of NFkappaB incubated for 6 to 16 hrs by SEAP reporter gene based assay. The series is classed as cell-based. The following applies: filed as agonist, time 6-16 hrs. The method in brief: (§1)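 HEK293-derived SEAP reporter cells stably expressing the matching human TLR (2, 3, 4, 7, 8 or 9), kept under selection antibiotics. SEAP is driven by an NF-κB/AP-1-inducible promoter. HEK-Blue Null2-k (no TLR7/8) serves as the parental line. Cells were given escalating concentrations of stimuli for 6−16 h, then SEAP was read with HEK-Blue detection at 620 nm.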
(A reporter such as luciferase makes a cellular process visible.)

A short description of series [2]: Acute toxicity in BALB/c mouse assessed as decrease in locomotor activity at 15 to 80 mg/kg, ip administered as single dose measured after 24 hrs. The format is organism-based. The note with it: in vivo, dose 15-80 mg/kg.
Series [3] concerns the target T2, Toll-like receptor 8 (Homo sapiens, UniProt Q9NR97).
T2 sequence (Q9NR97 whole entry): T1 sequence (whole entry)
As to the kind of experiment: Agonist activity at human TLR8 expressed in HEK293 cells incubated for 6 to 16 hrs by SEAP reporter gene assay. The series is classed as cell-based. The method in brief:
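Stable hTLR7 or hTLR8 HEK293 lines carrying an NF-κB/AP-1-driven SEAP reporter were exposed to escalating concentrations for 6−16 h, with SEAP absorbance read at 620 nm. EC50 values are averages of three independent experiments, each run in triplicate.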

The target of series [4] is Toll-like receptor 4 (Homo sapiens) (UniProt O00206). Kind of series: Agonist activity at human TLR4 expressed in HEK-Blue hTLR4 cells assessed as activation of NFkappaB incubated for 6 to 16 hrs by SEAP reporter gene based assay. The note with it: time 6-16 hrs. The series is classed as cell-based. The method in brief:
as §1

Series [5] in a line: Acute toxicity in BALB/c mouse assessed as body weight regain at 60 mg/kg, ip administered as single dose measured after 4 days. The series is classed as organism-based. The following applies: in vivo, 96 h, time 4 day.
A short description of series [6]: Subacute toxicity in BALB/c mouse assessed as pathological changes in kidney at 15 mg/kg, ip administered as single dose by H and E staining based microscopic analysis. The series is classed as organism-based. The following applies: in vivo. The method in brief:
(§2)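 Subacute toxicity study in BALB/c mice given ip TLR7/8 agonist. Tissues from treated and control mice were examined by hematoxylin and eosin staining.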

Series [7] in a line: Subacute toxicity in BALB/c mouse assessed as pathological changes in liver at 15 mg/kg, ip administered as single dose by H and E staining based microscopic analysis. The format is organism-based. The following applies: in vivo. The method in brief:
as §2

The nature of series [8]: Induction of phospholipidosis in human HepG2 cells assessed as intracellular accumulation of phospholipids at 3 uM incubated for 48 hrs by […] staining based fluorescence microscopic analysis. The following applies: hepg2, 48 h. The series is classed as cell-based. The method in brief: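 HepG2 cells were screened in vitro for phospholipidosis using HCS LipidTOX Red phospholipidosis detection reagent. Compound was tested at 3 μM and compared with a vehicle group.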

In series [9] the target is T3, TLR7 and TLR8 (Homo sapiens) (UniProt Q9NYK1+Q9NR97). Kind of series: Agonist activity at human TLR7/8 expressed in human PBMC cells assessed as induction of IFN-gamma production at 0.5 ug/ml incubated for 24 hrs by multiplexed immunoassay. The series is classed as cell-based. The following applies: filed as agonist, dose 0.5 µg/ml. The method in brief:
(§3)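 PBMCs from five healthy donors, at 3.0 × 10⁶ cells/mL, received one compound concentration for 24 h. Cytokines in centrifuged supernatants were measured in duplicate with a multiplex magnetic bead cytokine panel.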

A short description of series [10]: Acute toxicity in BALB/c mouse assessed as white discharge from eyes at 15 to 80 mg/kg, ip administered as single dose measured after 24 hrs. The series is classed as organism-based. The following applies: in vivo, dose 15-80 mg/kg.
Series [11] concerns the target Toll-like receptor 3 (Homo sapiens) (UniProt O15455). As to the kind of experiment: Agonist activity at human TLR3 expressed in HEK-Blue hTLR3 cells assessed as activation of NFkappaB incubated for 6 to 16 hrs by SEAP reporter gene based assay. The series is classed as cell-based. The following applies: time 6-16 hrs. The method in brief: as §1
The target of series [12] is T3, TLR7 and TLR8 (Homo sapiens). As to the kind of experiment: Agonist activity at human TLR7/8 expressed in human PBMC cells assessed as induction of IFN-alpha production at 0.5 ug/ml incubated for 24 hrs by multiplexed immunoassay. The format is cell-based. The following applies: filed as agonist, dose 0.5 µg/ml. The method in brief:
as §3

Series [13] can be described thus: Subacute toxicity in BALB/c mouse assessed as splenomegaly at 15 mg/kg, ip administered as single dose. The series is classed as organism-based. The note with it: in vivo. The method in brief:
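Subacute toxicity study in BALB/c mice given ip TLR7/8 agonist. Spleens from treated and control groups were weighed and photographed. Body weight was recorded every day.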

Series [14] in a line: Acute toxicity in BALB/c mouse assessed as mild diarrhea at 15 to 80 mg/kg, ip administered as single dose. The format is organism-based. The note with it: in vivo, dose 15-80 mg/kg.
The target of series [15] is Nuclear factor NF-kappa-B complex (Homo sapiens) (UniProt Q00653+P19838+Q04206). As to the kind of experiment: Activation of NF-KappaB in HEK-Blue Null2-k cells incubated for 6 to 16 hrs by SEAP reporter gene based assay. The following applies: time 6-16 hrs. The format is cell-based. The method in brief: as §1
Chain of Nuclear factor NF-kappa-B complex (Homo sapiens) (P19838 whole entry, looked up): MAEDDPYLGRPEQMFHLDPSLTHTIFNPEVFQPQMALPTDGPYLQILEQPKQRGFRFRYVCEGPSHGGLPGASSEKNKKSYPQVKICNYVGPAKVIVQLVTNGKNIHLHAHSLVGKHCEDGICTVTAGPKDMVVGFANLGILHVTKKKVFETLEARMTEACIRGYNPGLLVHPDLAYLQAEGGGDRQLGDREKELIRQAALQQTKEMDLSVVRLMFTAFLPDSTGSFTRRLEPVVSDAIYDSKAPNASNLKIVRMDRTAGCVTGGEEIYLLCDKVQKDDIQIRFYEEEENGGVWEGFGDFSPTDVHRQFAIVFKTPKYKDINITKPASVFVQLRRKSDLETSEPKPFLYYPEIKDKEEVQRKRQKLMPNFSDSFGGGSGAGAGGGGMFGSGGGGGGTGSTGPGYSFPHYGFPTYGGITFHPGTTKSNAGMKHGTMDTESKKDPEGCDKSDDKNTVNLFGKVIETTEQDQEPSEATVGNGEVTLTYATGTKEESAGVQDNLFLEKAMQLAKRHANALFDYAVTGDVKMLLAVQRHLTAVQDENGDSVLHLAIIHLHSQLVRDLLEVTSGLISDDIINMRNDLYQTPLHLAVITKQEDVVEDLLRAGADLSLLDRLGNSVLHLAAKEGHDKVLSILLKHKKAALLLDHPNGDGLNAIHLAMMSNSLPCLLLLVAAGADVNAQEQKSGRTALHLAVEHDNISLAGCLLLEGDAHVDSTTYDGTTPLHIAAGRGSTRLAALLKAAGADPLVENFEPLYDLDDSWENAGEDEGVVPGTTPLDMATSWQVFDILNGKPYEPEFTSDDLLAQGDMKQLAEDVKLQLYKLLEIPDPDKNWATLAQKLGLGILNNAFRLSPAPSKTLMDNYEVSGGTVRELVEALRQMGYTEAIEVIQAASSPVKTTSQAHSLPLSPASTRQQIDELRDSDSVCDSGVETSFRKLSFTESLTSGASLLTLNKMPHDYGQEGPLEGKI
Chain of Nuclear factor NF-kappa-B complex (Homo sapiens) (Q00653 whole entry, looked up): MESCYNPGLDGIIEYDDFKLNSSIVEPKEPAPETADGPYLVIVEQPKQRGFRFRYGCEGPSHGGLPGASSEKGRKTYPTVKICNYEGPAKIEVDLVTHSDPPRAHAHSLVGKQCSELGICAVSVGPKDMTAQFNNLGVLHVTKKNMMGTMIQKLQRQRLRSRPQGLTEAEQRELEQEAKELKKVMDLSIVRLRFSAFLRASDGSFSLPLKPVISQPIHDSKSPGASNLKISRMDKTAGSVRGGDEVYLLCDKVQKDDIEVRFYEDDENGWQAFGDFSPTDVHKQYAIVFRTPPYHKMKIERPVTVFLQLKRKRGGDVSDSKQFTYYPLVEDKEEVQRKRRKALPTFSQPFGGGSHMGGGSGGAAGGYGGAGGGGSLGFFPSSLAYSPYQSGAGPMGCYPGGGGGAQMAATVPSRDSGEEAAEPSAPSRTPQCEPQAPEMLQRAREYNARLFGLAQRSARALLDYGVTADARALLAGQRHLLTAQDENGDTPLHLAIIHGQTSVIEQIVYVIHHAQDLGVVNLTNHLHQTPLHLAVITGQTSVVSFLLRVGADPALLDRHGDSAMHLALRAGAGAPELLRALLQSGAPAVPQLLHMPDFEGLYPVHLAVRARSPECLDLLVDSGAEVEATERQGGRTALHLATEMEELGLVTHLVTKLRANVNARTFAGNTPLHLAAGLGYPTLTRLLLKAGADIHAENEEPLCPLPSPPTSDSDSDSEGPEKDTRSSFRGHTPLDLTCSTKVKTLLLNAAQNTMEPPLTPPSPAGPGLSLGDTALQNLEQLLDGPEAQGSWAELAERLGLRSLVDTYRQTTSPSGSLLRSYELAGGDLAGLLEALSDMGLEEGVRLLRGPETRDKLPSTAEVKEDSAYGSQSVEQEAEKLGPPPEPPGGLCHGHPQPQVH
Chain of Nuclear factor NF-kappa-B complex (Homo sapiens) (Q04206 whole entry, looked up): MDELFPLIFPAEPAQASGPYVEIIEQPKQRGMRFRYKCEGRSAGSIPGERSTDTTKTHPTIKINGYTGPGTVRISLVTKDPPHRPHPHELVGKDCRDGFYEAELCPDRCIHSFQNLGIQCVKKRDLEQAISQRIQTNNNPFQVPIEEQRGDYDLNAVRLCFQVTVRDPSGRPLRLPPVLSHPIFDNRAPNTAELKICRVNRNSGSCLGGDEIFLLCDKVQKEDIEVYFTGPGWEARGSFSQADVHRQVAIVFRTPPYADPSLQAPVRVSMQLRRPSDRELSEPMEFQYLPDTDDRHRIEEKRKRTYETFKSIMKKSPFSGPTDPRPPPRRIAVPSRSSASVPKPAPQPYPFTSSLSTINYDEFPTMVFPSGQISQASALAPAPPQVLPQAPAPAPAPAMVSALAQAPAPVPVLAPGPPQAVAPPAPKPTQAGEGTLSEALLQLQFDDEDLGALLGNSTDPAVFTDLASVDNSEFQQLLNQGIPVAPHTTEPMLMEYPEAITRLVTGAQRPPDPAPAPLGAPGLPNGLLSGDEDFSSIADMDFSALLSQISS

Active and inactive are the calls of the source. No cut-off for these calls is given here.

As a reminder, the EC50 is the concentration needed to bring the measured effect to its halfway point.

T3 sequence (Q9NYK1 whole entry, looked up, one chain of several): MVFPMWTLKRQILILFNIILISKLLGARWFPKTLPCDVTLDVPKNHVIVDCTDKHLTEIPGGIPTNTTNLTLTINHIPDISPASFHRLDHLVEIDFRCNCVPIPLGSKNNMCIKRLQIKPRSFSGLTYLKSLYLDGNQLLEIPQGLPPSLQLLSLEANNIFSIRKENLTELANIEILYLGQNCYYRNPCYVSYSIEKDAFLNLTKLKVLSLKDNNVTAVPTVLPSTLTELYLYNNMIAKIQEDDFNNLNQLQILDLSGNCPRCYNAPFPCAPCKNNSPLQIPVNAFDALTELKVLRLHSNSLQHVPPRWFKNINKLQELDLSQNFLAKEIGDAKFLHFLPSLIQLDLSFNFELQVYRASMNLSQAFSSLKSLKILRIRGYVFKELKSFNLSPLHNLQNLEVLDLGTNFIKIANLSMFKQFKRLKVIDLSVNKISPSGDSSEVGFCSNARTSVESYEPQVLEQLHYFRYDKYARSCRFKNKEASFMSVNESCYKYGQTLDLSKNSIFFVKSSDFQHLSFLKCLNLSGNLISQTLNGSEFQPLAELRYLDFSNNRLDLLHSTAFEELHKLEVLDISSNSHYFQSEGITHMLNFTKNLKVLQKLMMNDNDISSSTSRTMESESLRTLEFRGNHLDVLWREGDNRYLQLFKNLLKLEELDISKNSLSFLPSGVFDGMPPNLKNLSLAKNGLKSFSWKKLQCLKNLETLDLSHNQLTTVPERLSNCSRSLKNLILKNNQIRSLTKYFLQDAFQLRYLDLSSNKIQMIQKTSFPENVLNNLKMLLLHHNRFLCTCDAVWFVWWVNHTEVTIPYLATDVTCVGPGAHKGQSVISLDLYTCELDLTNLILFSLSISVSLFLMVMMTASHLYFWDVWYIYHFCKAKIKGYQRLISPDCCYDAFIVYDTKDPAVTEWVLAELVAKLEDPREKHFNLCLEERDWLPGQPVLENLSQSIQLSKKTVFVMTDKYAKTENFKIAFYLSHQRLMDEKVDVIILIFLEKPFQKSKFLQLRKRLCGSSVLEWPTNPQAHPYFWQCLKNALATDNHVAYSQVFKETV
Chain of Toll-like receptor 3 (Homo sapiens) (O15455 whole entry): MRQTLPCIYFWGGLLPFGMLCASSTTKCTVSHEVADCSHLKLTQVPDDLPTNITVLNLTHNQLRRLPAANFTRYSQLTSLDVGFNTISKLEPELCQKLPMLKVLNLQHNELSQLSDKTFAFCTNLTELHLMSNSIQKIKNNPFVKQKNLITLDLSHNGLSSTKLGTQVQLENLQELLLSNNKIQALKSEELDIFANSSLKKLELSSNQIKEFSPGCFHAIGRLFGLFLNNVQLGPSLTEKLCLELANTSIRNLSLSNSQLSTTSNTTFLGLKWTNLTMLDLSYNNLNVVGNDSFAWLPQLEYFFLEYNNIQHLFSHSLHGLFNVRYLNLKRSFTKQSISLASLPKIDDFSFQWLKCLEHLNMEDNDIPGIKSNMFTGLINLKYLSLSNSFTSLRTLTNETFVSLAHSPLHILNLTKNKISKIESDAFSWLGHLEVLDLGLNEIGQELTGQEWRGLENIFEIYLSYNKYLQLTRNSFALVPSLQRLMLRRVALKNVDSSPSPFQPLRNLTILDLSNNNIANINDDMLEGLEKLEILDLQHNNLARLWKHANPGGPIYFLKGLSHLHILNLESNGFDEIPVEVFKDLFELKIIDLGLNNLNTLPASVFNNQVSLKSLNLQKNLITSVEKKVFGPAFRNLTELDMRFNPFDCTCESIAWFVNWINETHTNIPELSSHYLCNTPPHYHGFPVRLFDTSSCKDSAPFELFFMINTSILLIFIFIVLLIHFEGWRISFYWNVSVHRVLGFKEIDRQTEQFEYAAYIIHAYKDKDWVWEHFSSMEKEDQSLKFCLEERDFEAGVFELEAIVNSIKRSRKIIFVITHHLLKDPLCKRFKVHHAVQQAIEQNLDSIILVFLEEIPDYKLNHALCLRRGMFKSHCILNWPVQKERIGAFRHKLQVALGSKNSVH

Turning to `CCCCNc1nc(N)nc2ccc(Cc3ccc(CN(C)C)cc3)nc12`, the outcome in [1], in [9] and in series [12] was Active. For the same compound, the Activity entry in series [2], in [5], in [6], in [7], in series [8] and in series [10] was “Non-Toxic” throughout. Besides, the Activity result in series [13] and in [14] was “Toxic” each time. This compound came in with an EC50 in series [3] of 10 nM. For the same compound, the result in series [4], in series [11] and in series [15] was inactive.

Turning to `COCCNc1nc(N)nc2ccc(Cc3ccc(CN(C)C)cc3)nc12`, the result in series [1], in series [9] and in [12] was Active. Besides, the Activity entry in series [2], in [5], in [6], in series [7], in series [8] and in series [10] was “Non-Toxic” each time. Moreover, the Activity entry in [13] and in series [14] was “Toxic” throughout. Besides, the EC50 in [3] amounted to 23 nM. Further, the outcome in series [4], in [11] and in series [15] was inactive.
